Measured values as given in ChEMBL document CHEMBL1124366, “Synthesis and biological properties of N63-carboxamides of teicoplanin antibiotics. Structure-activity relationships” (J Med Chem, 1989).
Converted amounts (≈) assume the structure as drawn.

What was measured:
Format in all cases: functional
Streptococcus pyogenes [1] = experiment: In vivo effective dose given perorally to mice infected with Streptococcus pyogenes C 203; settings: po
Summary of the method: (§1)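 Mice (five per treatment group, five groups) infected intraperitoneally with about 10⁵ cells of Strep. pyogenes C 203, about 100× the LD50. ED50 (mg/kg) was calculated from the percentage of mice surviving at each dose on day 7.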

Streptococcus pyogenes [2] = experiment: Subcutaneously administration into mice infected with Streptococcus pyogenes C 203; settings: sc; summary of the method: as §1
[3] = test system: Staphylococcus epidermidis; experiment: In vitro minimum inhibitory concentration against Staphylococcus epidermis ATCC 12228
Staphylococcus aureus = experiment: In vitro minimum inhibitory concentration against Staphylococcus aureus Tour
Streptococcus pneumoniae = experiment: In vitro minimum inhibitory concentration against Streptococcus pneumoniae UC41
Streptococcus pyogenes [4] = experiment: In vitro minimum inhibitory concentration against Streptococcus pyogenes C 203
Enterococcus faecalis = experiment: In vitro minimum inhibitory concentration against Streptococcus faecalis ATCC 7080
[5] = test system: Staphylococcus haemolyticus; experiment: In vitro minimum inhibitory concentration against Staphylococcus hemolyticus 602 cell line; settings: strain 602
Escherichia coli = experiment: In vitro minimum inhibitory concentration against Escherichia coli SKF 12140
Proteus vulgaris = experiment: In vitro minimum inhibitory concentration against Proteus vulgaris X 19 ATCC 881

| SMILES | ED50 (Streptococcus pyogenes [1]) | ED50 (Streptococcus pyogenes [2]) | MIC [3] | MIC (Staphylococcus aureus) | MIC (Streptococcus pneumoniae) | MIC (Streptococcus pyogenes [4]) | MIC (Enterococcus faecalis) | MIC [5] | MIC (Escherichia coli) | MIC (Proteus vulgaris) |
| --- | --- | --- | --- | --- | --- | --- | --- | --- | --- | --- |
| CC(=O)N[C@@H]1[C@H](O[C@@H]2c3ccc(c(Cl)c3)Oc3cc4cc(c3O[C@@H]3O[C@@H](CO)[C@@H](O)[C@H](O)[C@@H]3NC(=O)CCCCCCC(C)C)Oc3ccc(cc3Cl)C[C@H]3NC(=O)[C@H](N)c5ccc(O)c(c5)Oc5cc(O)cc(c5)[C@H](NC3=O)C(=O)N[C@H]4C(=O)N[C@H]3C(=O)N[C@@H]2C(=O)N[C@H](C(=O)N(C)C)c2cc(O)cc(O[C@H]4O[C@H](CO)[C@@H](O)[C@@H](O)[C@@H]4O)c2-c2cc3ccc2O)O[C@@H](CO)[C@@H](O)[C@@H]1O | 139 mg/kg | 0.08 mg/kg | 0.25 µg/mL (≈ 0.131 µM) | 0.12 µg/mL (≈ 0.0629 µM) | 0.06 µg/mL (≈ 0.0315 µM) | 0.06 µg/mL (≈ 0.0315 µM) | 0.12 µg/mL (≈ 0.0629 µM) |  |  |  |
| CCCCC/C=C/CCC(=O)N[C@@H]1[C@H](Oc2c3cc4cc2Oc2ccc(cc2Cl)[C@@H](O[C@@H]2O[C@@H](CO)[C@@H](O)[C@H](O)[C@@H]2NC(C)=O)[C@@H]2NC(=O)[C@H](NC(=O)[C@@H]4NC(=O)[C@H]4NC(=O)[C@@H](Cc5ccc(c(Cl)c5)O3)NC(=O)[C@H](N)c3ccc(O)c(c3)Oc3cc(O)cc4c3)c3ccc(O)c(c3)-c3c(O[C@H]4O[C@H](CO)[C@@H](O)[C@@H](O)[C@@H]4O)cc(O)cc3[C@@H](C(=O)NC(CCC(=O)O)C(=O)O)NC2=O)O[C@@H](CO)[C@@H](O)[C@@H]1O (some centres not stated) |  |  | 0.12 µg/mL (≈ 0.0598 µM) | 0.5 µg/mL (≈ 0.249 µM) | 0.12 µg/mL (≈ 0.0598 µM) | 0.06 µg/mL (≈ 0.0299 µM) | 0.25 µg/mL (≈ 0.125 µM) | 4 µg/mL (≈ 1.99 µM) |  |  |
| CC(=O)N[C@@H]1[C@H](O[C@@H]2c3ccc(c(Cl)c3)Oc3cc4cc(c3O[C@@H]3O[C@@H](CO)[C@@H](O)[C@H](O)[C@@H]3NC(=O)CCCCCCC(C)C)Oc3ccc(cc3Cl)C[C@H]3NC(=O)[C@H](N)c5ccc(O)c(c5)Oc5cc(O)cc(c5)[C@H](NC3=O)C(=O)N[C@H]4C(=O)N[C@H]3C(=O)N[C@@H]2C(=O)N[C@H](C(=O)N2CCN(C)CC2)c2cc(O)cc(O[C@H]4O[C@H](CO)[C@@H](O)[C@@H](O)[C@@H]4O)c2-c2cc3ccc2O)O[C@@H](CO)[C@@H](O)[C@@H]1O | 115 mg/kg | < 0.03 mg/kg | 0.12 µg/mL (≈ 0.0612 µM) | 0.12 µg/mL (≈ 0.0612 µM) | 0.12 µg/mL (≈ 0.0612 µM) | 0.06 µg/mL (≈ 0.0306 µM) | 0.06 µg/mL (≈ 0.0306 µM) |  |  |  |
| COC(=O)CNC(=O)[C@H]1NC(=O)[C@H]2NC(=O)[C@H](NC(=O)[C@@H]3NC(=O)[C@H]4NC(=O)[C@@H](Cc5ccc(c(Cl)c5)Oc5cc3cc(c5O)Oc3ccc(cc3Cl)[C@H]2O[C@@H]2O[C@@H](CO)[C@@H](O)[C@H](O)[C@@H]2NC(C)=O)NC(=O)[C@H](N)c2ccc(O)c(c2)Oc2cc(O)cc4c2)c2ccc(O)c(c2)-c2c(O)cc(O)cc21 |  | 7 mg/kg | 0.06 µg/mL (≈ 0.0407 µM) | 0.25 µg/mL (≈ 0.17 µM) | 2 µg/mL (≈ 1.36 µM) | 0.25 µg/mL (≈ 0.17 µM) | 0.5 µg/mL (≈ 0.339 µM) |  | > 128 µg/mL | > 128 µg/mL |
| CC(=O)N[C@@H]1[C@H](O[C@@H]2c3ccc(c(Cl)c3)Oc3cc4cc(c3O[C@@H]3O[C@@H](CO)[C@@H](O)[C@H](O)[C@@H]3NC(=O)CCCCCCC(C)C)Oc3ccc(cc3Cl)C[C@H]3NC(=O)[C@H](N)c5ccc(O)c(c5)Oc5cc(O)cc(c5)[C@H](NC3=O)C(=O)N[C@H]4C(=O)N[C@H]3C(=O)N[C@@H]2C(=O)N[C@H](C(=O)NC2CN4CCC2CC4)c2cc(O)cc(O[C@H]4O[C@H](CO)[C@@H](O)[C@@H](O)[C@@H]4O)c2-c2cc3ccc2O)O[C@@H](CO)[C@@H](O)[C@@H]1O (some centres not stated) | 173 mg/kg | 0.07 mg/kg | 0.12 µg/mL (≈ 0.0604 µM) | 0.12 µg/mL (≈ 0.0604 µM) | 0.06 µg/mL (≈ 0.0302 µM) | 0.06 µg/mL (≈ 0.0302 µM) | 0.12 µg/mL (≈ 0.0604 µM) |  |  |  |
| CC(=O)N[C@@H]1[C@H](O[C@@H]2c3ccc(c(Cl)c3)Oc3cc4cc(c3O[C@@H]3O[C@@H](CO)[C@@H](O)[C@H](O)[C@@H]3NC(=O)CCCCCCC(C)C)Oc3ccc(cc3Cl)C[C@H]3NC(=O)[C@H](N)c5ccc(O)c(c5)Oc5cc(O)cc(c5)[C@H](NC3=O)C(=O)N[C@H]4C(=O)N[C@H]3C(=O)N[C@@H]2C(=O)N[C@H](C(=O)NCCN2CCCC2)c2cc(O)cc(O[C@H]4O[C@H](CO)[C@@H](O)[C@@H](O)[C@@H]4O)c2-c2cc3ccc2O)O[C@@H](CO)[C@@H](O)[C@@H]1O | 173 mg/kg | 0.06 mg/kg | 0.12 µg/mL (≈ 0.0607 µM) | 0.12 µg/mL (≈ 0.0607 µM) | 0.12 µg/mL (≈ 0.0607 µM) | 0.06 µg/mL (≈ 0.0304 µM) | 0.12 µg/mL (≈ 0.0607 µM) |  |  |  |
| CC(=O)N[C@@H]1[C@H](O[C@@H]2c3ccc(c(Cl)c3)Oc3cc4cc(c3O[C@@H]3O[C@@H](CO)[C@@H](O)[C@H](O)[C@@H]3NC(=O)CCCCCCC(C)C)Oc3ccc(cc3Cl)C[C@H]3NC(=O)[C@H](N)c5ccc(O)c(c5)Oc5cc(O)cc(c5)[C@H](NC3=O)C(=O)N[C@H]4C(=O)N[C@H]3C(=O)N[C@@H]2C(=O)N[C@H](C(=O)NCCN2CCOCC2)c2cc(O)cc(O[C@H]4O[C@H](CO)[C@@H](O)[C@@H](O)[C@@H]4O)c2-c2cc3ccc2O)O[C@@H](CO)[C@@H](O)[C@@H]1O | 300 mg/kg | 0.08 mg/kg | 0.12 µg/mL (≈ 0.0602 µM) | 0.12 µg/mL (≈ 0.0602 µM) | 0.12 µg/mL (≈ 0.0602 µM) | 0.06 µg/mL (≈ 0.0301 µM) | 0.12 µg/mL (≈ 0.0602 µM) |  |  |  |
| CCCCN(CCCC)CCCNC(=O)[C@H]1NC(=O)[C@H]2NC(=O)[C@H](NC(=O)[C@@H]3NC(=O)[C@H]4NC(=O)[C@@H](Cc5ccc(c(Cl)c5)Oc5cc3cc(c5O[C@@H]3O[C@@H](CO)[C@@H](O)[C@H](O)[C@@H]3NC(=O)CCCCCCC(C)C)Oc3ccc(cc3Cl)[C@H]2O[C@@H]2O[C@@H](CO)[C@@H](O)[C@H](O)[C@@H]2NC(C)=O)NC(=O)[C@H](N)c2ccc(O)c(c2)Oc2cc(O)cc4c2)c2ccc(O)c(c2)-c2c(O[C@H]3O[C@H](CO)[C@@H](O)[C@@H](O)[C@@H]3O)cc(O)cc21 | 300 mg/kg | 0.1 mg/kg | 0.06 µg/mL (≈ 0.0293 µM) | 0.25 µg/mL (≈ 0.122 µM) | 0.06 µg/mL (≈ 0.0293 µM) | 0.06 µg/mL (≈ 0.0293 µM) | 0.12 µg/mL (≈ 0.0586 µM) |  |  |  |
| CC(=O)N[C@@H]1[C@H](O[C@@H]2c3ccc(c(Cl)c3)Oc3cc4cc(c3O[C@@H]3O[C@@H](CO)[C@@H](O)[C@H](O)[C@@H]3NC(=O)CCCCCCC(C)C)Oc3ccc(cc3Cl)C[C@H]3NC(=O)[C@H](N)c5ccc(O)c(c5)Oc5cc(O)cc(c5)[C@H](NC3=O)C(=O)N[C@H]4C(=O)N[C@H]3C(=O)N[C@@H]2C(=O)N[C@H](C(=O)N2CCSCC2)c2cc(O)cc(O[C@H]4O[C@H](CO)[C@@H](O)[C@@H](O)[C@@H]4O)c2-c2cc3ccc2O)O[C@@H](CO)[C@@H](O)[C@@H]1O | 220 mg/kg | 0.08 mg/kg | 0.25 µg/mL (≈ 0.127 µM) | 0.12 µg/mL (≈ 0.0611 µM) | 0.12 µg/mL (≈ 0.0611 µM) | 0.06 µg/mL (≈ 0.0305 µM) | 0.12 µg/mL (≈ 0.0611 µM) |  |  |  |
| CCOC(=O)CNC(=O)[C@H]1NC(=O)[C@H]2NC(=O)[C@H](NC(=O)[C@@H]3NC(=O)[C@H]4NC(=O)[C@@H](Cc5ccc(c(Cl)c5)Oc5cc3cc(c5O)Oc3ccc(cc3Cl)[C@H]2O[C@@H]2O[C@@H](CO)[C@@H](O)[C@H](O)[C@@H]2NC(C)=O)NC(=O)[C@H](N)c2ccc(O)c(c2)Oc2cc(O)cc4c2)c2ccc(O)c(c2)-c2c(O)cc(O)cc21 |  | 5 mg/kg | 0.12 µg/mL (≈ 0.0807 µM) | 0.5 µg/mL (≈ 0.336 µM) | 1 µg/mL (≈ 0.672 µM) | 0.25 µg/mL (≈ 0.168 µM) | 1 µg/mL (≈ 0.672 µM) |  | 128 µg/mL (≈ 86.1 µM) | > 128 µg/mL |
| CCN(CC)CCCNC(=O)[C@H]1NC(=O)[C@H]2NC(=O)[C@H](NC(=O)[C@@H]3NC(=O)[C@H]4NC(=O)[C@@H](Cc5ccc(c(Cl)c5)Oc5cc3cc(c5O)Oc3ccc(cc3Cl)[C@H]2O[C@@H]2O[C@@H](CO)[C@@H](O)[C@H](O)[C@@H]2NC(C)=O)NC(=O)[C@H](N)c2ccc(O)c(c2)Oc2cc(O)cc4c2)c2ccc(O)c(c2)-c2c(O)cc(O)cc21 |  | 0.95 mg/kg | 0.06 µg/mL (≈ 0.0396 µM) | 0.12 µg/mL (≈ 0.0792 µM) | 0.5 µg/mL (≈ 0.33 µM) | 0.12 µg/mL (≈ 0.0792 µM) | 0.25 µg/mL (≈ 0.165 µM) |  | 64 µg/mL (≈ 42.3 µM) | 128 µg/mL (≈ 84.5 µM) |
| CC(=O)NC1C(O[C@@H]2c3ccc(c(Cl)c3)Oc3cc4cc(c3O)Oc3ccc(cc3Cl)C[C@H]3NC(=O)[C@H](N)c5ccc(O)c(c5)Oc5cc(O)cc(c5)[C@H](NC3=O)C(=O)N[C@H]4C(=O)N[C@H]3C(=O)N[C@@H]2C(=O)N[C@H](C(=O)NCCN2CCCC2)c2cc(O)cc(O)c2-c2cc3ccc2O)OC(CO)C(O)C1O (some centres not stated) |  | 2.2 mg/kg | 0.06 µg/mL (≈ 0.04 µM) | 0.12 µg/mL (≈ 0.0801 µM) | 0.25 µg/mL (≈ 0.167 µM) | 0.25 µg/mL (≈ 0.167 µM) | 0.5 µg/mL (≈ 0.334 µM) |  | 128 µg/mL (≈ 85.4 µM) | > 128 µg/mL |
